Columns and labels:
Leishmania donovani [1] = assay: Antileishmanial activity against late log phase promastigote stage of Leishmania donovani MHOM/IN/80/Dd8 harboring luciferase reporter gene incubated for 72 hrs by Steady-Glo luminescence assay; format: functional, organism-based
Procedure, shortened: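 Luciferase-transfected promastigotes kept at 25 ± 1 °C in medium 199 + 10% heat-inactivated FCS + G418 (20 μg ml–1). Late-log cells (5 × 10^5 per well) grown 72 h with graded compound concentrations from DMSO, DMSO dilution controls. Aliquot mixed 1:1 with Steady-Glo, luminescence (RLU) read; % inhibition vs control. IC50 by Probit regression, three independent experiments.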

Leishmania donovani [2] = assay: Antileishmanial activity against Leishmania donovani MHOM/IN/80/Dd8 promastigotes harboring luciferase reporter gene infected in mouse J774 cells assessed as inhibition of amastigote growth incubated for 72 hrs by Steady-Glo luminescence assay; format: functional, organism-based
Procedure, shortened: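 J774A.1 mouse macrophages (2 × 10^5 per well, RPMI-1640 + 10% FCS, 37 °C CO2) infected after 24 h with stationary-phase luciferase-transgenic promastigotes at 1:10 macrophage:parasite; compounds in complete medium for 72 h at 37 °C. Medium swapped for PBS, Steady-Glo added, luminescence read; % inhibition vs untreated control RLU. IC50 by Probit log dose/response regression, three independent experiments.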

[3] = Cytotoxicity against mouse J774A1 cells assessed as reduction in cell viability incubated for 48 hrs by MTT assay; format: cell-based, J774.A1
Procedure, shortened: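 J774A.1 macrophages, 0.2 × 10^6 per well, incubated overnight at 37 °C in 5% CO2, then exposed to compounds in DMSO for 48 h, with DMSO dilutions as controls. Viability read by MTT formazan at 600 nm. CC50 = 50% viability reduction versus medium-only cells, from probit regression; three independent experiments.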

[4] = Selectivity index, ratio of CC50 for mouse J774.A1 cells to IC50 for amastigote form of Leishmania donovani MHOM/IN/80/Dd8; format: toxicity; details: read-out: Ratio CC50/IC50
Procedure, shortened: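 Macrophages infected at a 1:10 ratio with stationary promastigotes, then treated 72 h at 37 °C; luminescence read with Steady-Glo. IC50 values from probit analysis.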

[5] = Leishmania donovani, MHOM/IN/80/Dd8, 72 h, read-out: IC50
[6] = Leishmania donovani, MHOM/IN/80/Dd8, J774, 72 h, read-out: IC50

COC(=O)c1c([N+](=O)[O-])noc1-c1ccc(C(F)(F)F)cc1
IC50 (Leishmania donovani [1]; [5]): 0.66 µM
IC50 (Leishmania donovani [2]): Not Active

O=C(O)c1c([N+](=O)[O-])noc1-c1ccc([N+](=O)[O-])cc1
IC50 (Leishmania donovani [1]; [5]): 19 µM
IC50 (Leishmania donovani [2]): Not Active

O=C(NCCN1CCOCC1)c1c([N+](=O)[O-])noc1-c1ccc([N+](=O)[O-])cc1
IC50 (Leishmania donovani [1]; [5]): 2.83 µM
CC50 at 48 h [3]: 76.5 µM
IC50 (Leishmania donovani [2]; [6]): 21.9 µM
selectivity ratio [4]: 3.49

COC(=O)c1c([N+](=O)[O-])noc1-c1ccc(F)cc1
IC50 (Leishmania donovani [1]; [5]): 2.1 µM
IC50 (Leishmania donovani [2]): Not Active

O=C(Nc1ccccc1)c1c([N+](=O)[O-])noc1-c1ccc(Cl)cc1
IC50 (Leishmania donovani [1]; [5]): 2.81 µM
CC50 at 48 h [3]: 89.3 µM
IC50 (Leishmania donovani [2]; [6]): 3.56 µM
selectivity ratio [4]: 25.1

COC(=O)c1c(NCc2cccc(OC)c2)noc1-c1cc2c(cc1[N+](=O)[O-])OCO2
IC50 (Leishmania donovani [1]): Not Active
IC50 (Leishmania donovani [2]): Not Active

CCN(CC)CCNc1noc(-c2cc3c(cc2[N+](=O)[O-])OCO3)c1C(=O)OC
IC50 (Leishmania donovani [1]): Not Active
IC50 (Leishmania donovani [2]): Not Active

COc1ccc(CNC(=O)c2c([N+](=O)[O-])noc2-c2ccc(Cl)cc2)cc1
IC50 (Leishmania donovani [1]; [5]): 2.67 µM
CC50 at 48 h [3]: 89.5 µM
IC50 (Leishmania donovani [2]; [6]): 9.41 µM
selectivity ratio [4]: 9.5

COC(=O)c1c(NCc2ccc(OC)c(OC)c2)noc1-c1cc2c(cc1[N+](=O)[O-])OCO2
IC50 (Leishmania donovani [1]): Not Active
IC50 (Leishmania donovani [2]): Not Active

COC(=O)c1c(NCc2ccc(F)cc2)noc1-c1ccc([N+](=O)[O-])cc1
IC50 (Leishmania donovani [1]): Not Active
IC50 (Leishmania donovani [2]): Not Active

COc1cccc(CNC(=O)c2c([N+](=O)[O-])noc2-c2ccc(Cl)cc2Cl)c1
IC50 (Leishmania donovani [1]; [5]): 3.02 µM
CC50 at 48 h [3]: 61.1 µM
IC50 (Leishmania donovani [2]; [6]): 11.3 µM
selectivity ratio [4]: 5.41

CC(C)CCNC(=O)c1c([N+](=O)[O-])noc1-c1ccc(Cl)cc1
IC50 (Leishmania donovani [1]): Not Active
IC50 (Leishmania donovani [2]): Not Active

COC(=O)c1c(NCCCN2CCOCC2)noc1-c1ccc([N+](=O)[O-])cc1
IC50 (Leishmania donovani [1]; [5]): 33.8 µM
CC50 at 48 h [3]: 71.8 µM
IC50 (Leishmania donovani [2]; [6]): 4.53 µM
selectivity ratio [4]: 15.8

CCCNC(=O)c1c([N+](=O)[O-])noc1-c1ccc([N+](=O)[O-])cc1
IC50 (Leishmania donovani [1]; [5]): 3.07 µM
CC50 at 48 h [3]: 76.2 µM
IC50 (Leishmania donovani [2]; [6]): 21.3 µM
selectivity ratio [4]: 3.57

O=C(NCc1ccccc1)c1c([N+](=O)[O-])noc1-c1ccc(Cl)cc1Cl
IC50 (Leishmania donovani [1]; [5]): 1.32 µM
IC50 (Leishmania donovani [2]): Nd(Toxic)

COC(=O)c1c(NCCCN2CCOCC2)noc1-c1ccc(Cl)cc1Cl
IC50 (Leishmania donovani [1]; [5]): 2.58 µM
CC50 at 48 h [3]: 73 µM
IC50 (Leishmania donovani [2]; [6]): 21.2 µM
selectivity ratio [4]: 3.44

O=C(NCc1cccc(Cl)c1Cl)c1c([N+](=O)[O-])noc1-c1ccc(Cl)cc1Cl
IC50 (Leishmania donovani [1]; [5]): 3.49 µM
CC50 at 48 h [3]: 81.8 µM
IC50 (Leishmania donovani [2]; [6]): 1.41 µM
selectivity ratio [4]: 58

COC(=O)c1c(NCc2cccc(OC)c2)noc1-c1ccc([N+](=O)[O-])cc1
IC50 (Leishmania donovani [1]): Not Active
IC50 (Leishmania donovani [2]): Not Active

O=C(c1c([N+](=O)[O-])noc1-c1ccc([N+](=O)[O-])cc1)N1CCOCC1
IC50 (Leishmania donovani [1]; [5]): 2.71 µM
CC50 at 48 h [3]: 66 µM
IC50 (Leishmania donovani [2]; [6]): 15.6 µM
selectivity ratio [4]: 4.22

COC(=O)c1c(NCCCNc2ccnc3cc(Cl)ccc23)noc1-c1ccccc1F
IC50 (Leishmania donovani [1]; [5]): 16.8 µM
IC50 (Leishmania donovani [2]): Not Active

O=C(NCCN1CCOCC1)c1c([N+](=O)[O-])noc1-c1ccc(Cl)cc1
IC50 (Leishmania donovani [1]): Not Active
IC50 (Leishmania donovani [2]): Not Active

COC(=O)c1c([N+](=O)[O-])noc1-c1ccc([N+](=O)[O-])cc1
IC50 (Leishmania donovani [1]; [5]): 0.67 µM
IC50 (Leishmania donovani [2]): Not Active

COC(=O)c1c([N+](=O)[O-])noc1-c1ccc(Cl)c(Cl)c1
IC50 (Leishmania donovani [1]; [5]): 1.11 µM
IC50 (Leishmania donovani [2]): Not Active

O=C(NCc1ccc(F)cc1)c1c([N+](=O)[O-])noc1-c1ccc([N+](=O)[O-])cc1
IC50 (Leishmania donovani [1]): Not Active
IC50 (Leishmania donovani [2]): Not Active

COC(=O)c1c(NCc2ccc(OC)cc2OC)noc1-c1ccc([N+](=O)[O-])cc1
IC50 (Leishmania donovani [1]): Not Active
IC50 (Leishmania donovani [2]): Not Active

COC(=O)c1c(NCc2ccc(OC)cc2)noc1-c1cc2c(cc1[N+](=O)[O-])OCO2
IC50 (Leishmania donovani [1]): Not Active
IC50 (Leishmania donovani [2]): Not Active

O=C(c1c([N+](=O)[O-])noc1-c1ccc(Cl)cc1)N1CCOCC1
IC50 (Leishmania donovani [1]): Not Active
IC50 (Leishmania donovani [2]): Not Active

CCCNC(=O)c1c([N+](=O)[O-])noc1-c1ccc(Cl)cc1
IC50 (Leishmania donovani [1]): Not Active
IC50 (Leishmania donovani [2]): Not Active

COC(=O)c1c(NCc2ccc(OC)c(OC)c2)noc1-c1ccc([N+](=O)[O-])cc1
IC50 (Leishmania donovani [1]): Not Active
IC50 (Leishmania donovani [2]): Not Active

O=C(O)c1c([N+](=O)[O-])noc1-c1cc2c(cc1[N+](=O)[O-])OCO2
IC50 (Leishmania donovani [1]): Not Active
IC50 (Leishmania donovani [2]): Not Active

O=C(NCc1cccc(Br)c1)c1c([N+](=O)[O-])noc1-c1ccc(Cl)cc1
IC50 (Leishmania donovani [1]): Not Active
IC50 (Leishmania donovani [2]): Not Active

COC(=O)c1c(NCc2ccc(OC)cc2OC)noc1-c1cc2c(cc1[N+](=O)[O-])OCO2
IC50 (Leishmania donovani [1]): Not Active
IC50 (Leishmania donovani [2]): Not Active

COC(=O)c1c([N+](=O)[O-])noc1-c1cccc([N+](=O)[O-])c1
IC50 (Leishmania donovani [1]; [5]): 2.49 µM
IC50 (Leishmania donovani [2]): Not Active

COC(=O)c1c(NCc2ccc(C(C)(C)C)cc2)noc1-c1ccc(Cl)cc1Cl
IC50 (Leishmania donovani [1]; [5]): > 50 µM
IC50 (Leishmania donovani [2]; [6]): > 50 µM

COc1ccc(CNC(=O)c2c([N+](=O)[O-])noc2-c2ccc([N+](=O)[O-])cc2)cc1OC
IC50 (Leishmania donovani [1]; [5]): 1.3 µM
IC50 (Leishmania donovani [2]): Nd(Toxic)

O=C(NCc1cccc(Br)c1)c1c([N+](=O)[O-])noc1-c1ccc([N+](=O)[O-])cc1
IC50 (Leishmania donovani [1]): Not Active
IC50 (Leishmania donovani [2]): Not Active

COC(=O)c1c(NCCCNc2ccnc3cc(Cl)ccc23)noc1-c1ccccc1[N+](=O)[O-]
IC50 (Leishmania donovani [1]; [5]): 1.98 µM
IC50 (Leishmania donovani [2]): Not Active

COC(=O)c1c([N+](=O)[O-])noc1-c1ccccc1
IC50 (Leishmania donovani [1]; [5]): 2.17 µM
IC50 (Leishmania donovani [2]): Not Active

O=C(NCc1ccccc1)c1c([N+](=O)[O-])noc1-c1ccc(Cl)cc1
IC50 (Leishmania donovani [1]): Not Active
IC50 (Leishmania donovani [2]): Not Active

O=C(NCc1cccc(Cl)c1Cl)c1c([N+](=O)[O-])noc1-c1ccc([N+](=O)[O-])cc1
IC50 (Leishmania donovani [1]): Not Active
IC50 (Leishmania donovani [2]): Not Active

O=C(NCc1ccccc1)c1c([N+](=O)[O-])noc1-c1ccc([N+](=O)[O-])cc1
IC50 (Leishmania donovani [1]): Not Active
IC50 (Leishmania donovani [2]): Not Active

COC(=O)c1c([N+](=O)[O-])noc1-c1ccc(Cl)cc1
IC50 (Leishmania donovani [1]; [5]): 1.79 µM
IC50 (Leishmania donovani [2]): Not Active

COC(=O)c1c(NCc2ccccc2)noc1-c1cc2c(cc1[N+](=O)[O-])OCO2
IC50 (Leishmania donovani [1]; [5]): > 50 µM
IC50 (Leishmania donovani [2]): Not Active

COC(=O)c1c([N+](=O)[O-])noc1-c1cccc(-c2cccs2)c1
IC50 (Leishmania donovani [1]; [5]): 38.4 µM
IC50 (Leishmania donovani [2]): Not Active

COc1cccc(CNC(=O)c2c([N+](=O)[O-])noc2-c2ccc([N+](=O)[O-])cc2)c1
IC50 (Leishmania donovani [1]): Not Active
IC50 (Leishmania donovani [2]): Not Active

O=C(Nc1ccccc1)c1c([N+](=O)[O-])noc1-c1ccc([N+](=O)[O-])cc1
IC50 (Leishmania donovani [1]): Not Active
IC50 (Leishmania donovani [2]): Not Active

CCN(CC)CCNc1noc(-c2ccc(Cl)cc2Cl)c1C(=O)OC
IC50 (Leishmania donovani [1]): Not Active
IC50 (Leishmania donovani [2]): Not Active

COC(=O)c1c(NCc2ccc(OC)cc2)noc1-c1ccc([N+](=O)[O-])cc1
IC50 (Leishmania donovani [1]): Not Active
IC50 (Leishmania donovani [2]): Not Active

COC(=O)c1c([N+](=O)[O-])noc1-c1ccccc1[N+](=O)[O-]
IC50 (Leishmania donovani [1]; [5]): 4.01 µM
IC50 (Leishmania donovani [2]): Not Active

From ChEMBL document CHEMBL4699419, “Antileishmanial assessment of isoxazole derivatives against L. donovani” (RSC Med Chem, 2020)
